Compound activity deposited in PubChem BioAssay by several laboratories.
Autophagy mod: modulators of autophagy; MEF GFP-LC3 puncta imaging; test concentration mostly 10 µM; 190,000 compounds, 0.98% hits; calls only at 10 µM (by protocol);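 active means percentage of spot-positive cells more than 3 SD above its plate mean, without a fluorescence outlier flag or 80% toxicity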;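 further: spot-positive cell cutoff set from DMSO-treated cells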
Dynein cargo inh: dynein cargo transport inhibition; 3617.4 mouse cells, GR-EGFP nuclear translocation imaging; test concentration mostly 20 µM; stimulated with dexamethasone, 1 µM; active compounds read low; z-score, hits read low; 220,000 compounds, 0.47% hits;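 active means plate z-score of nuclear minus cytoplasmic receptor signal below a set negative limit, without overly bright fluorescence or cell loss, cut at about -3.5 in these data, passing the limit was not always enough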;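 further: z-score of nuclear minus cytoplasmic ring GR-EGFP intensity difference per well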
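medium = tetracycline-free induction medium containing charcoal-stripped FBS | also added = 1.0 µM final dexamethasone stimulus | schedule = 48 h induction, 1 h compound, 30 min dex at 37 °C | technique = fixed, Hoechst-stained cells imaged at 10x for EGFP | measure = GR-EGFP nuclear translocation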
SDO1 yeast rescue: sdo1-depleted yeast growth rescue. S. cerevisiae sdo1-depleted JHY4D growth rescue, OD600 30 h; active compounds read high; pdr5 snq2 efflux-pump mutant strain. z-score at 10 µM. 140,000 compounds, 0.21% hits. AID 817;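 active means z-score above 3 at both the 24 hr and the 30 hr optical density reads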;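 further: z-score against mean and SD of all compound wells on the same plate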
PTEN del growth: growth suppressors of cells with PTEN tumor suppressor deletion; viability, % at 10 µM; 140,000 compounds, 1.2% hits; HCT116 PTEN-null viability, CellTiter-Glo, 60 h; active compounds read low;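 active means viability at or below a set limit, 4 SD under the median of all tested compounds, cut at about 3.7% in these data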;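 further: PTEN knockout HCT116 line with beta catenin targeted HCT116 as companion control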
bCat KO growth: beta-catenin-lacking colon tumor cell growth suppression. HCT116 beta-catenin knockout viability, CellTiter-Glo, 60 h; active compounds read low. 140,000 compounds, 1.5% hits. viability, % at 10 µM. AID 818;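 active means viability at or under a set limit, the compound median less 4 SD, cut at about 6% in these data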;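 further: 0% = Hyamine 1622 control at 20 µM and 100% = untreated cell control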
Active calls of the source: *; i = inactive; · = not tested or not shown; + = active, no number. Rows were chosen to be rich in hits. Some 2.2% of all compounds tested hit in one or more screens of this group.

SMILES	Autophagy mod	Dynein cargo inh	SDO1 yeast rescue	PTEN del growth	bCat KO growth
Cc1ccc(S(=O)(=O)/C(=C/Cl)NC(=O)c2ccccc2)cc1	i	-2	-0.66	9	6.0*
COc1ccccc1N(CC(=O)NCCSc1ccc(Cl)cc1)S(C)(=O)=O	i	1.3	·	·	·
Cc1sc2c(c1C)c(=O)n(-c1ccc(Cl)cc1)c(=O)n2Cc1cc(=O)n2ccccc2n1	i	-0.95	-1.7	100	97
COc1ccc(N=c2oc3ccccc3cc2C(=O)Nc2ccccn2)cc1OC	+	-0.52	·	·	·
CCCC(=O)N1CCN(c2ccc(NC(=O)c3ccc(Br)o3)cc2)CC1	i	-0.97	-0.16	110	92
O=C(N/N=C/c1ccc([N+](=O)[O-])s1)c1ccccc1Br	i	-0.15	-1.1	1.8*	1.9*
CC(NCC(O)COC1CCC(C(C)(C)C)CC1)c1ccccc1 (centres undefined)	+	0.56	·	·	·
Cc1ccc(OCC(=O)N/N=C/c2cc([N+](=O)[O-])ccc2N2CCCCC2)cc1	+	0.23	-0.61	66	82
Cc1cc2[nH]c3c(c[n+](C)c4ccccc34)c2cc1C	+	-4.4*	·	·	·
CCOC(=O)C1=C(C)n2c(s/c(=C/c3cccc([N+](=O)[O-])c3)c2=O)=NC1c1ccc(O)c(OC)c1 (centres undefined)	i	-1.8	-1.5	7	1.9*
COc1ccc(CCNC(=O)CSc2nnc3ccc(-c4cccnc4)nn23)cc1OC	i	1.3	·	·	·
CN1CCN(C(=O)CN(C)S(=O)(=O)c2ccc3ccccc3c2)CC1	+	0.85	·	·	·
O=C1c2cccc3c([N+](=O)[O-])ccc(c23)C(=O)N1CCc1ccccn1	·	2.8	·	·	·
c1ccc(CNc2ncnc3c2cnn3-c2ccccc2)cc1	i	0.3	-0.69	32	43
O=C(CCc1nnc(CCCc2ccccc2)o1)NCCCC1CCCC1	i	0.78	·	·	·
COc1cc(OC)cc(C(=O)NCCCN2CCOCC2)c1	i	0.89	0.15	98	100
CCN(CC)c1ccc(/C=N/Nc2nc3ccccc3[nH]2)cc1	+	0.78	-1.4	1.6*	2.8*
CC(C)(C)NC(=O)CN(CCc1ccccc1)C(=O)c1csnn1	i	-0.68	·	·	·
COC(=O)Cc1ccc(NC(=S)Nc2ccccn2)cc1	i	0.22	·	·	·
CCN(CC)C(=O)C(=O)c1ccn(-c2c(C)csc2C(=O)OC)c1	i	0.23	·	·	·
CC(C)OC(=O)c1ccc(NC(=O)c2ccccc2)cc1	+	0.23	1.4	85	82
Cn1cnc([N+](=O)[O-])c1S(=O)(=O)c1cccc(Cl)c1	i	-3.3	1.5	0.9*	1.2*
CCc1ccc(/C=C/C(=O)c2cc(Br)ccc(=O)c2O)cc1	i	-0.85	0.71	7	5.1*
COc1ccc(-c2ccc3c(N)c(C(=O)c4cccc(OC)c4)sc3n2)cc1	+	-0.49	-0.31	·	91
COc1ccccc1C(=O)Nc1nc(-c2ccc(S(=O)(=O)N3CCOCC3)cc2)cs1	i	1.9	-1.3	9	5.7*
SMILES	Autophagy mod	Dynein cargo inh	SDO1 yeast rescue	PTEN del growth	bCat KO growth
COc1ccc(-c2cc(C(F)(F)F)n3nc(C(=O)NCc4ccco4)c(Cl)c3n2)cc1	i	1.7	-0.43	8	4.4*
CCN1C(=O)/C(=C\N2CCCc3ccccc32)SC1=S	i	-0.72	0.06	79	82
CC1CC(C)(C)Nc2ccc(OC(=O)c3ccco3)cc21 (centres undefined)	i	-2.8	0.39	0.7*	0.8*
COc1cccc(-n2c(C)nc3cc(C(=O)O)ccc32)c1	i	0.54	0.39	99	105
Cc1ccc(C)c(NC(=S)Nc2ccc(S(=O)(=O)Nc3ncccn3)cc2)c1	+	0.66	0.39	95	85
CC(=O)C1=C(C)NC(=O)NC1/C=C/c1ccccc1 (centres undefined)	i	0.11	·	·	·
c1cnc2ccc(C(c3nnnn3C3CCCCC3)N3CCCCC3)cc2c1 (centres undefined)	i	-0.69	-1.5	86	84
COC(=O)C1=C(C)NC(C)=C(C(=O)OC)C1c1ccccc1[N+](=O)[O-]	i	-1.1	-1.7	1.9*	1.6*
COc1ccc(-c2ncncc2-c2csc(C)n2)c(O)c1	+	-0.17	-1.7	105	109
COC(=O)c1c(C)cc(C)c2c1CC(C)(C)C2=O	·	1.1	·	·	·
Clc1ccc2oc3c(Cl)ncnc3c2c1	i	-1.1	1.3	14	3.0*
COc1ccc(NC(=O)c2ccco2)cc1NC(=O)c1cccc(OC(C)C)c1	+	-0.013	-0.68	62	72
Cc1nc([N+](=O)[O-])c(Sc2nc3ccccc3n2C)n1Cc1ccccc1	i	-3.4	-0.77	1.8*	2.7*
Oc1c(CN2CCN(c3ccccn3)CC2)cc(Cl)c2cccnc12	i	-0.18	1.2	2.6*	2.0*
CC(=O)Nc1nc(-c2ccc(Cl)cc2)ns1	+	1.3	0.31	80	73
O=C(O)c1ccccc1C(=O)N1CCN(c2cccc(Cl)c2)CC1	i	0.063	0.41	91	93
O=C(N/N=C/c1ccc([N+](=O)[O-])o1)c1cc(-c2ccncc2)nc2ccccc12	i	-5*	-0.51	3.3*	2.8*
CCN1/C(=C/C=C/C=C/c2sc3ccccc3[n+]2CC)Sc2ccccc21	i	-2.4	0.54	1.7*	1.2*
Cc1cnc(NC(=O)c2sc3ccccc3c2Cl)s1	i	-0.96	-0.23	67	72
Cc1ccc(/C=C/C(=O)Nc2nc3ccccc3[nH]2)cc1	i	0.43	-1.3	68	69
CC(C)N1C(=O)CC2(CC[N+](C)(CCOC(=O)C(c3ccccc3)c3ccccc3)CC2)C1=O (centres undefined)	i	-0.19	1.2	103	99
Cc1cc(C)c(NC(=O)COc2ccccc2C(=O)Nc2ccc3c(c2)oc2ccccc23)c(C)c1	+	-0.48	-0.47	48	67
O=C1c2cccc3cccc(c23)C(=O)N1CCN1CCN(CC(O)COc2ccc3ccccc3c2)CC1 (centres undefined)	i	-1.1	-1.7	1.2*	1.5*
COC(=O)c1ccc(C)c(NS(=O)(=O)c2ccc(OC)cc2)c1	+	-0.014	-0.37	17	17
C=CCn1c(=NC(=O)C2CCCCC2)sc2cc(NC(C)=O)ccc21	i	-0.65	-1.6	58	73
COC(=O)c1c(NC(=O)COC(=O)[C@@H](NS(=O)(=O)c2cccc(Cl)c2)C(C)C)sc2c1CCC2	+	-0.9	0.37	89	83
CN(C)CCCNC(=O)/C(=C\c1ccc(-c2cccc([N+](=O)[O-])c2)o1)NC(=O)c1ccccc1	i	0.013	·	·	·
